{"data": "Published values collected from several papers", "target": "D(4) dopamine receptor (DRD4, Homo sapiens, UniProt P21917)", "technique": "radioligand", "One construct used (P21917 1-419)": "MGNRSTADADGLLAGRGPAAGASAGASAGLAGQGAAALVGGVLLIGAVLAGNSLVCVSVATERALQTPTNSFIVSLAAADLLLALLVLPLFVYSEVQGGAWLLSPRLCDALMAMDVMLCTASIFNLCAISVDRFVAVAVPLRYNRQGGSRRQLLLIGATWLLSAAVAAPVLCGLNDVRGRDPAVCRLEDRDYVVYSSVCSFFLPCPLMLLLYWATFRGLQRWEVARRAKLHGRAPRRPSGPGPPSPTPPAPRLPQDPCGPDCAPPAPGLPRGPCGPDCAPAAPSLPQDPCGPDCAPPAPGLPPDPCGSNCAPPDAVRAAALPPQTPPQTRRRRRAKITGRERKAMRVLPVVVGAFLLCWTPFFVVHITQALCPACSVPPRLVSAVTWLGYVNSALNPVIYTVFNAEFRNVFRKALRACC", "note": "Each line is one published result; the experiments were not run side by side."}
{"SMILES": "O=C1c2ccccc2CCCN1CCCCN1CCN(c2ccccn2)CC1", "read-out": "ligand displacement", "Ki": "6.5 nM"}
{"SMILES": "CCCCN1CCC(COC(=O)c2ccc(N)c(OCF)c2)CC1", "read-out": "cell-free assay", "Ki": "> 10000 nM"}
{"SMILES": "Oc1ccc(CCC2=NCCN2CCc2ccccc2)cc1", "read-out": "ligand displacement", "Ki": "> 10000 nM"}
{"SMILES": "CCOc1c(O)cc(Br)c2c1CN1CCc3cc(OCC(F)F)c(O)cc3[C@@H]1C2", "read-out": "cell-free assay", "Ki": "2720 nM"}
{"SMILES": "Oc1cccc(CCC2=NCCN2CCc2ccccc2)c1", "read-out": "ligand displacement", "Ki": "589 nM"}
{"SMILES": "CCCCCCCCCCCCNCCCc1ccc([N+](=O)[O-])cc1", "read-out": "ligand displacement", "Ki": "1800 nM"}
{"SMILES": "Cc1ccc(OC[C@@H]2CN(CCN3CCc4ccccc43)CCO2)cn1", "read-out": "ligand displacement", "Ki": "503 nM"}
{"SMILES": "c1ccc(CCC2=NCCN2CCc2ccccc2)cc1", "read-out": "ligand displacement", "Ki": "758 nM"}
{"SMILES": "COc1ccc2c(c1)C(=O)N(CCCN1CCN(c3ccccc3OC)CC1)C2", "read-out": "ligand displacement", "Ki": "8.4 nM"}
{"SMILES": "CCCCCCCNCCCc1ccccc1", "read-out": "ligand displacement", "Ki": "390 nM"}
{"SMILES": "CCN(CC)c1ccc(C2Nc3ccc(C(=O)c4ccccc4)cc3NC3=C2C(=O)CC(C)(C)C3)cc1 (centres unmarked)", "read-out": "cell-free assay", "Ki": "1530 nM"}
